One assay concerns the target Prothrombin (Homo sapiens, UniProt P00734). The experiment in a line: The binding affinity towards thrombin obtained from human purified enzymes.
The target of a further assay is Coagulation factor X (Homo sapiens, UniProt P00742). The experiment in a line: Binding affinity to purified human coagulation factor Xa (FXa).
Assay [1] addresses T1, Serine protease 1 (Homo sapiens, UniProt P07477). Description: The binding affinity was measured towards human purified trypsin. A digest of the protocol: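 Human purified enzymes, microtiter format; 0.1 M sodium phosphate, 0.2 M NaCl, 0.5% PEG 6000, pH 7.0. Compound at 10 to 0.00316 µM (eight half-log steps). Absorbance at 405 nm read for 30 min; rates vs uninhibited controls give % activity, Ki calculated from substrate concentration and Km. Duplicate runs with the same internal standards.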

A further assay is filed under the species Oryctolagus cuniculus. The experiment in a line: The ID50 value was the 50% inhibition of thrombus formation was measured on rabbits. The class given is functional. The procedure, abridged:
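New Zealand rabbits (2-4 kg) under ketamine (50 mg/kg im) plus xylazine (10 mg/kg im). Femoral artery-vein shunt containing silk thread. Compound or saline vehicle given as continuous iv infusion via jugular vein, starting 1 h before shunt flow and continuing throughout (100 min).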

Assay [2] deals with T1, Serine protease 1. The experiment in a line: The binding affinity was measured on trypsin obtained from Human purified enzymes. The procedure, abridged:
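Inhibition constant against human purified trypsin, in 0.1 M sodium phosphate with 0.2 M NaCl and 0.5% PEG 6000, pH 7.0. Eight inhibitor levels were run, 10 down to 0.00316 µM. Absorbance was read at 405 nm for 30 min. Ki was derived from % activity relative to uninhibited rates using Km and substrate concentration. Duplicate runs alongside internal standards.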

Structures are written as SMILES.

Sequence of Coagulation factor X (P00742 41-179 limits assumed): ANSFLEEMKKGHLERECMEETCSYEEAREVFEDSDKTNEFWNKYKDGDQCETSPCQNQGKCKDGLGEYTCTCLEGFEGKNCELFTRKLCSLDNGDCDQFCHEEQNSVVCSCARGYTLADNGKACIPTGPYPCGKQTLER
Sequence of Coagulation factor X (P00742 235-488 limits assumed): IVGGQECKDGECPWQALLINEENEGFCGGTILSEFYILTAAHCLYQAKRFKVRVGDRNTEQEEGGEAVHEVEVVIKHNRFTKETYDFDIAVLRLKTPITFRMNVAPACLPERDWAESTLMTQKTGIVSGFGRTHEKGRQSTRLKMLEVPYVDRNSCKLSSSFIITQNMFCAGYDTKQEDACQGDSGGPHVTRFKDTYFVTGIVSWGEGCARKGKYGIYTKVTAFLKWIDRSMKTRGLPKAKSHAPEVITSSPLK
T1 sequence (P07477 whole entry): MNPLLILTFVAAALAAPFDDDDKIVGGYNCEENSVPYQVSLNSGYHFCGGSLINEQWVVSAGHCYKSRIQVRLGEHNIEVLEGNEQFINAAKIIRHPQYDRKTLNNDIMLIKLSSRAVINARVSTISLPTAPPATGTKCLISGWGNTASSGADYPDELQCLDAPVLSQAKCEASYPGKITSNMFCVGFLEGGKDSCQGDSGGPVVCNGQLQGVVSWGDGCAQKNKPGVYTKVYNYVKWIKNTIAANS

Regarding `COC(=O)CC1(C(=O)Nc2ccc(-c3cccc(C)c3)cc2)CC(c2cccc(C(=N)N)c2)=NO1` (stereo not given), the figures for the inhibition constant (Ki) at Prothrombin and on Coagulation factor X were 2.1 µM and 0.24 µM, respectively.
As for `COC(=O)CC1(C(=O)Nc2ccc(-c3cccc(OC)c3)cc2)CC(c2cccc(C(=N)N)c2)=NO1` (stereo not given), the inhibitory constant (Ki) (commonly the dissociation constant of the complex between target and ligand, obtained from inhibition or displacement) is 2.7 µM on Prothrombin, 0.39 µM on Serine protease 1 [1] and 0.2 µM on Coagulation factor X.
As to `COC(=O)CC1(C(=O)Nc2ccc(-c3ccccc3C(F)(F)F)cc2)CC(c2cccc(C(=N)N)c2)=NO1` (stereo not given), the Ki on Prothrombin is 1.4 µM; on Serine protease 1 [1] it was 0.23 µM; at Coagulation factor X, 0.028 µM.
Take `COC(=O)CC1(C(=O)Nc2ccc(-c3ccccc3S(N)(=O)=O)nc2)CC(c2cccc(C(=N)N)c2)=NO1` (stereo not given): the results for the inhibition constant Ki on Prothrombin, at Serine protease 1 [1] and on Coagulation factor X were 10.8 µM, 0.18 µM and 0.019 µM, respectively.
On to `COC(=O)CC1(C(=O)Nc2ccc(-c3ccccc3OC)cc2)CC(c2cccc(C(=N)N)c2)=NO1` (stereo not given), for which the results for the Ki at Prothrombin, at Serine protease 1 [1] and at Coagulation factor X were 2.8 µM, 0.31 µM and 0.062 µM, respectively.
With `COC(=O)CC1(C(=O)Nc2ccc(-c3ccccc3S(N)(=O)=O)cc2C)CC(c2cccc(C(=N)N)c2)=NO1` (stereo not given), the Ki stood at 3.1 µM at Prothrombin, 0.3 µM on Serine protease 1 [1] and 0.0088 µM on Coagulation factor X.
Take `COC(=O)CC1(C(=O)Nc2ccc(-c3ccccc3C(=O)OC)cc2)CC(c2cccc(C(=N)N)c2)=NO1` (stereo not given): the inhibition constant Ki came to 2.1 µM at Prothrombin, 0.3 µM on Serine protease 1 [1] and 0.053 µM at Coagulation factor X.
As for `COC(=O)CC1(C(=O)Nc2ccc(-c3ccccc3S(N)(=O)=O)cc2F)CC(c2cccc(C(=N)N)c2)=NO1` (stereo not given), the inhibition constant Ki at Prothrombin stood at 3.8 µM; at Serine protease 1 [1], 0.12 µM; on Coagulation factor X, 0.0042 µM.
As to `COC(=O)CC1(C(=O)Nc2ccc(-c3cccc(S(N)(=O)=O)c3)cc2)CC(c2cccc(C(=N)N)c2)=NO1` (stereo not given), the results for the inhibition constant Ki at Prothrombin, at Serine protease 1 [1] and at Coagulation factor X were 3.1 µM, 0.34 µM and 0.068 µM, respectively.
As to `COC(=O)CC1(C(=O)Nc2ccc(-c3ccccc3S(C)(=O)=O)cc2)CC(c2cccc(C(=N)N)c2)=NO1` (stereo not given), the inhibition constant Ki is 0.6 µM on Prothrombin, 0.1 µM on Serine protease 1 [1] and 0.0042 µM on Coagulation factor X.
On to `COC(=O)CC1(C(=O)Nc2ccc(-c3ccccc3)cc2)CC(c2cccc(C(=N)N)c2)=NO1` (stereo not given), for which the figures for the inhibitory constant (Ki) on Prothrombin, at Serine protease 1 [1] and on Coagulation factor X were 3.5 µM, 0.47 µM and 0.22 µM, respectively.
Taken in the same sequence, the figures for `COC(=O)CC1(C(=O)Nc2ccc(-c3ccccc3C)cc2)CC(c2cccc(C(=N)N)c2)=NO1` (stereo not given) were 1.8 µM, 0.39 µM and 0.21 µM.
The like results for `COC(=O)CC1(C(=O)Nc2ccc(-c3ccccc3SC)cc2)CC(c2cccc(C(=N)N)c2)=NO1` (stereo not given) were, in that order, 1.2 µM, 0.26 µM and 0.066 µM.
As for `COC(=O)CC1(C(=O)Nc2ccc(-c3cccc(C(F)(F)F)c3)cc2)CC(c2cccc(C(=N)N)c2)=NO1` (stereo not given), the inhibition constant Ki amounted to 1.2 µM on Prothrombin, 0.57 µM at Serine protease 1 [1] and 0.24 µM at Coagulation factor X.
For `COC(=O)CC1(C(=O)Nc2ccc(-c3ccccc3S(N)(=O)=O)cc2)CC(c2cccc(C(=N)N)c2)=NO1.O=C(O)C(F)(F)F` (racemic), the ID50 in the assay listed under Oryctolagus cuniculus is 0.6 µM/h/kg. Also, the Ki at Serine protease 1 [1] was 0.121 µM.
Molecule `COC(=O)CC1(C(=O)Nc2ncc(-c3ccccc3S(N)(=O)=O)cn2)CC(c2cccc(C(=N)N)c2)=NO1.O=C(O)C(F)(F)F` (racemic) returned an ID50 in the assay listed under Oryctolagus cuniculus of 0.4 µM/h/kg.
In the assay listed under Oryctolagus cuniculus, `COC(=O)CC1(C(=O)Nc2ccc(-c3ccccc3S(N)(=O)=O)cn2)CC(c2cccc(C(=N)N)c2)=NO1.O=C(O)C(F)(F)F` (racemic) showed an ID50 of 0.3 µM/h/kg. Besides, the inhibition constant (Ki) on Serine protease 1 [1] was determined as 0.025 µM; on Coagulation factor X, 0.00096 µM.
In turn, `COC(=O)CC1(C(=O)Nc2ccc(-c3ccccc3S(N)(=O)=O)cc2)CC(c2cccc(C(=N)N)c2)=NO1.O=C(O)C(F)(F)F` (single isomer, unassigned; (+)) showed an ID50 in the assay listed under Oryctolagus cuniculus of 2 µM/h/kg. The results for the inhibitory constant (Ki) at Prothrombin and on Serine protease 1 [1] were greater than 21 µM and 0.3 µM, respectively.
`COC(=O)CC1(C(=O)Nc2ccc(-c3ccccc3S(N)(=O)=O)cn2)CC(c2cccc(C(=N)N)c2)=NO1.O=C(O)C(F)(F)F` (single isomer, unassigned; (+)) registered an ID50 in the assay listed under Oryctolagus cuniculus of 0.6 µM/h/kg. For the same molecule, the inhibitory constant (Ki) at Prothrombin came out at 18 µM; on Serine protease 1 [1] it was 0.13 µM; on Coagulation factor X, 0.007 µM.
For the molecule `CC(=O)N[C@H](Cc1ccccc1)C(=O)N1CCC[C@@H]1C(=O)NC(CCCN=C(N)N)B(O)O` (single isomer, unassigned; (-)), the figures for the inhibition constant (Ki) at Serine protease 1 [2] and at Coagulation factor X were 0.055 µM and 0.04 µM, respectively.
On to `COC(=O)CC1(C(=O)Nc2ccc(-c3ccccc3S(N)(=O)=O)cc2)CC(c2cccc(C(=N)N)c2)=NO1.O=C(O)C(F)(F)F` (single isomer, unassigned; (-)), for which the ID50 in the assay filed under Oryctolagus cuniculus is 0.2 µM/h/kg. Also, the Ki at Prothrombin was 2.4 µM; at Serine protease 1 [1] it was 0.098 µM.
`COC(=O)CC1(C(=O)Nc2ncc(-c3ccccc3S(N)(=O)=O)cn2)CC(c2cccc(C(=N)N)c2)=NO1.O=C(O)C(F)(F)F` (single isomer, unassigned; (-)): the ID50 in the assay filed under Oryctolagus cuniculus amounted to 0.15 µM/h/kg. For the same molecule, the figures for the Ki on Prothrombin, at Serine protease 1 [1] and at Coagulation factor X were 8.9 µM, 0.17 µM and 0.0023 µM, respectively.
`COC(=O)CC1(C(=O)Nc2ccc(-c3ccccc3S(N)(=O)=O)cn2)CC(c2cccc(C(=N)N)c2)=NO1.O=C(O)C(F)(F)F` (single isomer, unassigned; (-)) displayed an ID50 in the assay listed under Oryctolagus cuniculus of 0.26 µM/h/kg. Besides, the values for the Ki on Prothrombin, on Serine protease 1 [1] and on Coagulation factor X were 2.9 µM, 0.017 µM and 0.00083 µM, respectively.
Consider `COC(=O)CC1(C(=O)Nc2ccc(-c3ccccc3S(N)(=O)=O)cn2)CC(c2cccc(C(=N)N)c2)=NO1` (stereo in doubt; 30), for which the inhibitory constant (Ki) was determined as 0.025 µM at Serine protease 1 [1] and 0.00096 µM at Coagulation factor X.
For `COC(=O)CC1(C(=O)Nc2ncc(-c3ccccc3S(N)(=O)=O)cn2)CC(c2cccc(C(=N)N)c2)=NO1` (stereo in doubt; 31), the results for the Ki on Prothrombin and at Serine protease 1 [1] were 14 µM and 0.336 µM, respectively.
In the assay filed under Oryctolagus cuniculus, `COC(=O)CC1(C(=O)Nc2ncc(-c3ccccc3S(N)(=O)=O)cn2)CC(c2cccc(C(=N)N)c2)=NO1.O=C(O)C(F)(F)F` (stereo in doubt; 34(+)) displayed an ID50 greater than 1.5 µM/h/kg. Besides, the Ki was greater than 21 µM on Prothrombin, 0.71 µM at Serine protease 1 [1] and 0.012 µM at Coagulation factor X.

The values are drawn from ChEMBL document CHEMBL1132311, “Design and synthesis of isoxazoline derivatives as factor Xa inhibitors. 1” (J Med Chem, 1999).
